Here are results for 33 compounds from ChEMBL document CHEMBL1153209, “Synthesis and biological activity of a potent and orally bioavailable SCD inhibitor (MF-438)” (Bioorg Med Chem Lett, 2010).

The target of one data set is T1, Acyl-CoA desaturase 1 (Rattus norvegicus, UniProt P07308).
T1 sequence (P07308 whole entry): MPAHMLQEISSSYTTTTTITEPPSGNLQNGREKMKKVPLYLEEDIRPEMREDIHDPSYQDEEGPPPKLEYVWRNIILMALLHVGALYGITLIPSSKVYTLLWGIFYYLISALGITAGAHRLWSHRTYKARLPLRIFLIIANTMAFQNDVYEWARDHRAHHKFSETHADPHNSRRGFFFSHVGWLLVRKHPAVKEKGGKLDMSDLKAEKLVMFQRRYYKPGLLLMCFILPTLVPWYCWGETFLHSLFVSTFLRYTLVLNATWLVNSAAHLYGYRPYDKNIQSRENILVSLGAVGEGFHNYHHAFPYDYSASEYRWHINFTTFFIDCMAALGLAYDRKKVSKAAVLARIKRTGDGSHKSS
The data set is described as follows: Inhibition of SCD1 in rat liver microsomes. On the set-up: species or system Microsome. (In general: Liver microsomes are a subcellular fraction often used to study metabolism.)

Data set [1] is described as follows: AUC in rat at 10 mg/kg, po. As to conditions: plasma; call rule not given here. It is filed as ADME, organism-based. The arrangement: dose 10 mg/kg, route oral. In outline:
(§1)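 Rats dosed 10 mg/kg PO and 2 mg/kg IV; plasma concentration sampled over time for parent and its acid metabolite; each time point is the average of two animals.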

The test system of another data set is Rattus norvegicus. Nature of the data set: Stability in rat assessed as AUC of 6-(4-(2-(trifluoromethyl)phenoxy)piperidin-1-yl)pyridazine-3-carboxylic acid at 10 mg/kg, po. It is filed as ADME, organism-based. The arrangement: dose 10 mg/kg, route oral. As to conditions: in vivo. In outline: as §1
Data set [2] can be described thus: AUC in rat at 2 mg/kg, iv. It is filed as ADME, organism-based. On the set-up: dose 2 mg/kg, route intravenous. The note with it: plasma. In a few lines:
as §1

The nature of data set [3]: Bioavailability in rat at 10 mg/kg, po or 2 mg/kg, iv. It is filed as ADME, organism-based. The note with it: in vivo. In a few lines: as §1
The nature of data set [4]: Half life in rat at 10 mg/kg, po or 2 mg/kg, iv. Type of data set: ADME, organism-based. The note with it: in vivo. In outline: as §1
Data set [5] addresses T2, Cytochrome P450 2D6 (Homo sapiens, UniProt P10635). The data set is described as follows: Inhibition of CYP2D6. It is filed as ADME.
Data set [6] addresses T3, Cytochrome P450 3A4 (Homo sapiens, UniProt P08684). The data set is described as follows: Inhibition of CYP3A4. It is filed as ADME.
Data set [7] has as its target T2, Cytochrome P450 2D6. The data set is described as follows: Inhibition of CYP2D6 up to 30 uM. Type of data set: ADME.
Data set [8] is described as follows: Half life in mouse. Type of data set: ADME, organism-based. As to conditions: in vivo.
For data set [9], the target named is T3, Cytochrome P450 3A4. The data set is described as follows: Inhibition of CYP3A4 up to 30 uM. It is filed as ADME.
Data set [10] relates to Mus musculus. The data set is described as follows: Toxicity in DIO mouse assessed as partial eye closure at 5 mg/kg qd for 1 week. Type of data set: organism-based. The arrangement: dose 5 mg/kg. As to conditions: in vivo, 168 h.
A short description of data set [11]: Half life in rat. As to conditions: in vivo. It is filed as ADME, organism-based.
Data set [12] deals with Mus musculus. The data set is described as follows: Toxicity in diet-induced obese chronic po dosed mouse. The note with it: in vivo.
Data set [13] deals with Mus musculus. Nature of the data set: Inhibition of stearoyl-CoA […] in high-carbohydrate diet-fed mouse liver dosed orally assessed as conversion of [14C]stearic acid to [14C]oleic acid. Type of data set: functional. The note with it: po. In outline: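 Mice on a high-carbohydrate diet given compound PO, then IV 14C-stearic acid tracer 1 h later; livers collected 2 h after tracer and lipids analysed.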

Data set [14] can be described thus: Oral bioavailability in rat. Type of data set: ADME, organism-based. As to conditions: in vivo.
Data set [15] concerns Mus musculus. Nature of the data set: Toxicity in DIO mouse assessed as alopecia at 5 mg/kg qd for 1 week. It is filed as organism-based. On the set-up: dose 5 mg/kg. The note with it: in vivo, 168 h.
A short description of data set [16]: Oral bioavailability in mouse. It is filed as ADME, organism-based. As to conditions: in vivo.

SMILES strings stand for the structures.

T3 sequence (P08684 whole entry): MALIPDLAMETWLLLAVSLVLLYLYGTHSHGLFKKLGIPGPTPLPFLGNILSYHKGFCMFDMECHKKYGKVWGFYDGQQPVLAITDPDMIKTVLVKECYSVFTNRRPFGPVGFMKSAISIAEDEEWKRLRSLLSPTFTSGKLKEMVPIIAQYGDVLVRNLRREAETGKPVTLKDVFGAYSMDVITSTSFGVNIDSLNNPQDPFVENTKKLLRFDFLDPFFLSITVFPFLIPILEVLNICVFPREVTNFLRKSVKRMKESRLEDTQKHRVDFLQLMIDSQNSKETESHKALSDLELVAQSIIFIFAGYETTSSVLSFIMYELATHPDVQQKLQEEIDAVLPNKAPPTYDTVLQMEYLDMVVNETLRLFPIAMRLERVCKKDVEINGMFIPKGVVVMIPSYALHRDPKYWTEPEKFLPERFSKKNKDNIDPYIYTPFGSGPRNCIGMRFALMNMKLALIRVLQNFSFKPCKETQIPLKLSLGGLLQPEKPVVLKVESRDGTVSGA
T2 sequence (P10635 whole entry): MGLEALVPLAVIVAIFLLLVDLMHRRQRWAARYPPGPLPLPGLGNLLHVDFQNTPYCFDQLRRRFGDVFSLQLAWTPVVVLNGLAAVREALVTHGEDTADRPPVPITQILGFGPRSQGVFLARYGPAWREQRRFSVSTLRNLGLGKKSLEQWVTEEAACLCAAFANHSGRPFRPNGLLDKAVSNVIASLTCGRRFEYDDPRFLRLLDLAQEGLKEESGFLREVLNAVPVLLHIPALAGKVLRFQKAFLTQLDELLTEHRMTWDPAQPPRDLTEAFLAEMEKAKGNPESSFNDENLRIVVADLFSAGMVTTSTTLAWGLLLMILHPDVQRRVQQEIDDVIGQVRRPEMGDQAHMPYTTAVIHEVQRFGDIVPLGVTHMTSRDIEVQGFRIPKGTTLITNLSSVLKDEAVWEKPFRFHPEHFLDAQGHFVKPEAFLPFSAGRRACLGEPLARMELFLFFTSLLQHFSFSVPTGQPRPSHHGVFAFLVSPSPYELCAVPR

On to `CC(C)(C)c1nnc(-c2ccc(N3CCC(Oc4ccccc4C(F)(F)F)CC3)nn2)o1`, for which half-maximal inhibition against Acyl-CoA desaturase 1 (IC50) required 980 nM.
Same read-out and setting: next, `Brc1cccc(OC2CCN(c3ccc(-n4ccnc4)nn3)CC2)c1`: 23 nM.
On to `NC(=O)c1ccc(N2CCC(Oc3ccccc3C(F)(F)F)CC2)nn1`, for which the IC50 at Acyl-CoA desaturase 1 was found to be 16 nM. The results for the AUC (in data set [1]; in the data set on Rattus norvegicus; in data set [2]) were 0.9 µM·h, 179 µM·h and 1.9 µM·h, respectively. In [3], the bioavailability came to 10%. For the same compound, the half-life in data set [4] was 0.54 h.
At Acyl-CoA desaturase 1, `CC(C)(C)c1nnc(-c2ccc(N3CCC(Oc4ccccc4C(F)(F)F)CC3)nn2)s1` had an IC50 of 710 nM.
Still for that read-out and setting: the result for `FC(F)(F)c1ccccc1OC1CCN(c2ccc(-c3nnco3)nn2)CC1` reads 22 nM; that for `COc1ccccc1OC1CCN(c2ccc(-n3ccnc3)nn2)CC1`, 543 nM; that for `CC(=O)c1ccccc1OC1CCN(c2ccc(-n3ccnc3)nn2)CC1`, 34 nM.
The compound `c1ccc(OC2CCN(c3ccc(-n4ccnc4)nn3)CC2)cc1` registered an IC50 at Acyl-CoA desaturase 1 of 1890 nM.
The same measure, in the same setting: the result for `Cc1nnc(-c2ccc(N3CCC(Oc4ccccc4C(F)(F)F)CC3)nn2)o1` reads 6 nM; that for `c1cn(-c2ccc(N3CCC(Oc4ccc5c(c4)CCC5)CC3)nn2)cn1`, 62 nM.
Still for that read-out and setting: next, `O=C(NCCC1CC1)c1ccc(N2CCC(Oc3ccccc3C(F)(F)F)CC2)nn1`: 14 nM; `FC(F)(F)c1cccc(OC2CCN(c3ccc(-n4ccnc4)nn3)CC2)c1`: 19 nM; `c1cc(OC2CCN(c3ccc(-n4ccnc4)nn3)CC2)c2cc[nH]c2c1`: 162 nM.
On the same count and under the same terms, the result for `OCc1nnc(-c2ccc(N3CCC(Oc4ccccc4C(F)(F)F)CC3)nn2)o1` reads 2.9 nM.
`OCc1nnc(-c2ccc(N3CCC(Oc4ccccc4C(F)(F)F)CC3)nn2)s1` registered a 50% inhibitory concentration (IC50) on Acyl-CoA desaturase 1 of 3.2 nM.
Same read-out and setting: the result for `N#Cc1ccccc1OC1CCN(c2ccc(-n3ccnc3)nn2)CC1` reads 236 nM.
Same read-out and setting: the result for `Cc1ccc(OC2CCN(c3ccc(-n4ccnc4)nn3)CC2)cc1` reads 527 nM; that for `Oc1nnc(-c2ccc(N3CCC(Oc4ccccc4C(F)(F)F)CC3)nn2)s1`, 6.1 nM.
Consider `Brc1ccccc1OC1CCN(c2ccc(-n3ccnc3)nn2)CC1`, for which the concentration for half-maximal inhibition (IC50) against Acyl-CoA desaturase 1 is 5 nM.
Take `Cc1cccc(OC2CCN(c3ccc(-n4ccnc4)nn3)CC2)c1`: the IC50 against Acyl-CoA desaturase 1 came out at 251 nM.
As for `FC(F)(F)c1ccccc1OC1CCN(c2ccc(-n3ccnc3)nn2)CC1`, the values for the IC50 against Acyl-CoA desaturase 1, on Cytochrome P450 2D6 [5] and against Cytochrome P450 3A4 [6] were 4 nM, 300 nM and 400 nM, respectively. The same compound showed a bioavailability in data set [3] of 53%. This compound also had a half-life in data set [4] of 1.2 h.
On Acyl-CoA desaturase 1, `CC(C)c1nnc(-c2ccc(N3CCC(Oc4ccccc4C(F)(F)F)CC3)nn2)s1` returned a half-inhibitory concentration (IC50) of 8.8 nM.
Still for that read-out and setting: next, `CCc1ccccc1OC1CCN(c2ccc(-n3ccnc3)nn2)CC1`: 4 nM; `O=C(NCCC1CC1)c1ccc(N2CCN(C(=O)c3ccccc3C(F)(F)F)CC2)nn1`: 322 nM; `CC(C)Cc1nnc(-c2ccc(N3CCC(Oc4ccccc4C(F)(F)F)CC3)nn2)s1`: 37 nM.
Still for that read-out and setting: the result for `O=C(O)c1ccc(N2CCC(Oc3ccccc3C(F)(F)F)CC2)nn1` reads 10000 nM; that for `CC(C)c1nnc(-c2ccc(N3CCC(Oc4ccccc4C(F)(F)F)CC3)nn2)o1`, 3.9 nM.
For `c1cc2c(c(OC3CCN(c4ccc(-n5ccnc5)nn4)CC3)c1)CCC2`, inhibition on Acyl-CoA desaturase 1 was half-maximal at 10 nM (IC50).
On the same count and under the same terms, the result for `Cc1ccccc1OC1CCN(c2ccc(-n3ccnc3)nn2)CC1` reads 39 nM.
Same read-out and setting: next, `FC(F)(F)c1ccc(OC2CCN(c3ccc(-n4ccnc4)nn3)CC2)cc1`: 371 nM.
In the case of `CC(C)Cc1nnc(-c2ccc(N3CCC(Oc4ccccc4C(F)(F)F)CC3)nn2)o1`, inhibition against Acyl-CoA desaturase 1 was half-maximal at 15 nM (IC50).
On to `CCc1cccc(OC2CCN(c3ccc(-n4ccnc4)nn3)CC2)c1`, for which, on Acyl-CoA desaturase 1, the half-maximal inhibitory concentration (IC50) was determined as 38 nM.
`Cc1nnc(-c2ccc(N3CCC(Oc4ccccc4C(F)(F)F)CC3)nn2)s1`: the “inhibition (INH)” value at Cytochrome P450 2D6 [7] and on Cytochrome P450 3A4 [9] was “Not Active” each time. The figures for the half-life in data set [8] and in data set [11] were 6.4 h and 6 h, respectively. The Activity result in the data set on Mus musculus [10], with Mus musculus [12] and in the data set on Mus musculus [15] was “Toxic” throughout. The IC50 at Acyl-CoA desaturase 1 was determined as 2.3 nM. Moreover, in the data set with Mus musculus [13], the ED50 came out at 1 mg/kg. Moreover, the bioavailability is 38% in data set [14] and 73% in data set [16].

What is called IC50 is the point on the concentration scale where inhibition reaches its midpoint. Read a high IC50 as a need for much substance. One may read the AUC as concentration integrated over time. What is called bioavailability is dose-corrected exposure relative to a reference, in per cent. One may read the half-life as how long it takes for the measured level to halve.
